Assays:
[1] = Dissociation constant, pKa of compound using buffers of given pH (range from 3.0 to 11.5) by UV-VIS spectrophotometry; format: physicochemical
Procedure, shortened: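 Compound (10 μL of 1 mg/mL) was put into 490 μL of buffers spanning pH 3.0–11.5 in 0.5-unit steps. UV spectra were scanned at 200–400 nm and 20 °C. pKa was fitted from the sigmoidal absorbance of the dissociated form versus pH.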

[2] = Partition coefficient between Water and Octanol, logP of the compound by UHPLC-DAD-MS analysis; details: pH 7.4
[3] = PBS buffer - Octanol distribution coefficient, logD of the compound at pH 7.4 by UHPLC-DAD-MS analysis; format: physicochemical
Procedure, shortened: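 Compound (0.25 mg) was put into 500 μL of a 1:1 water–octanol (logP) or PBS pH 7.4–octanol (logD) mixture. Samples were shaken 30 min and centrifuged 10 min at 10,000 rcf. Each phase was quantified by UHPLC-DAD-MS against calibration lines.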

[4] = biological target: T1, 3-hydroxyacyl-CoA dehydrogenase type-2 (Homo sapiens) (UniProt Q99714); assay: Inhibition of recombinant 17beta-HSD10 (unknown origin) expressed in Escherichia coli BL21 (DE3) assessed as residual activity at 1 uM using acetoacetyl-CoA as substrate by SAAC method relative to control
T1 sequence (whole entry): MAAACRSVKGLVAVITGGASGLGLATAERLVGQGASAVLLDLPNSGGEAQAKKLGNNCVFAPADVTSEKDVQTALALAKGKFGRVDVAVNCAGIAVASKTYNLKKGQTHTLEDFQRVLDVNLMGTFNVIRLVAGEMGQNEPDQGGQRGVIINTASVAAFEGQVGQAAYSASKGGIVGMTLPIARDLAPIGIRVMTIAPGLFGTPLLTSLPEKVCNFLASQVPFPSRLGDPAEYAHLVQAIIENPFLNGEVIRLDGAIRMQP
Procedure, shortened: (§1)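 Recombinant 17β-HSD10 from E. coli BL21(DE3), 0.15 μg, was mixed with 320 μmol/L NADH in Tris-HCl pH 7.4 assay buffer. It was preincubated 5 min at 37 °C with 1 or 10 μM inhibitor or vehicle, then 320 μmol/L acetoacetyl-CoA was added. A340 was followed for 5 min. Residual activity is % of control, triplicate mean ± SD, with t-test versus control.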

[5] = Aqueous solubility, logS of the compound at pH 7.4 phosphate buffer by nephelometry assay; format: physicochemical
Procedure, shortened: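 Nephelometry of compound suspensions in phosphate buffer pH 7.4. Stock was 160 μg/mL, sonicated and auto-diluted over 0–160 μg/mL, with higher stocks (640 μg/mL, 2.54 mg/mL) used if needed. Wells were shaken 30 s and laser-scanned. Solubility was derived by segmental linear regression.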

[6] = biological target: T1, 3-hydroxyacyl-CoA dehydrogenase type-2 (Homo sapiens); assay: Inhibition of recombinant 17beta-HSD10 (unknown origin) expressed in Escherichia coli BL21 (DE3) assessed as residual activity at 10 uM using acetoacetyl-CoA as substrate by SAAC method relative to control; procedure, shortened: as §1
[7] = biological target: T2, 3-hydroxyacyl-CoA dehydrogenase type-2 (Homo sapiens, UniProt Q99714); assay: Inhibition of human recombinant 17beta-HSD10 expressed in bacterial expression system assessed as decrease in NADH using acetoacetyl-CoA as substrate
T2 sequence (Q99714 whole entry): T1 sequence (whole entry)
Procedure, shortened: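 Recombinant 17β-HSD10 from E. coli BL21(DE3), 0.15 μg, was mixed with 320 μmol/L NADH in 10 mM Tris-HCl pH 7.4 buffer (150 mM NaCl, 1 mM DTT, 0.001% Tween 20, 0.01% BSA). It was preincubated 5 min at 37 °C with inhibitor, then 320 μmol/L acetoacetyl-CoA was added. A340 was followed for 5 min. IC50 came from non-linear regression of ≥3 independent runs in triplicate; Ki was calculated from IC50 per Cer et al.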

SMILES | pKa [1] | logP [2] | logD [3] | Activity [4] | logS0 [5] | Activity [6] | IC50 [7]
CN(C)C(=O)c1ccc2nc(NC(=O)Nc3ccc(O)c(Cl)c3)sc2c1 | 9.51 | 2.94 | 2.95 | 70% | -4.81 | 31% | –
COc1ccc2nc(NCc3ccc(O)c(Cl)c3)sc2c1 | 8.4 | 4.19 | 4.17 | 74.4% | -4.73 | 33.2% | –
Oc1ccc(/N=C/c2nc3ccccc3s2)cc1Cl | 9.14 | 2.94 | 2.73 | – | -4.68 | 68.7% | –
Oc1ccc(NCc2nc3ccccc3s2)cc1Cl | 9.07 | 3.77 | 3.88 | – | -4.69 | 72.1% | –
CN(C)c1ccc2nc(NC(=O)Nc3ccc(O)c(Cl)c3)sc2c1 | 4.61 | 4.09 | 4.08 | 62.7% | -4.08 | 27% | –
Oc1ccc(CNCc2nc3ccccc3o2)cc1Cl | 8.74 | 3.14 | 3.19 | – | -3.38 | 67.6% | –

Now from value to compound:

pKa [1] | logP [2] | logD [3] | Activity [4] | logS0 [5] | Activity [6] | IC50 [7] | SMILES
11.6 | 3.79 | 3.95 | – | -4.73 | 76.6% | – | COc1ccc2nc(/N=C/c3ccc(O)c(Cl)c3)sc2c1
8.79 | 4.03 | 4.04 | – | -3.99 | 54.1% | – | Oc1ccc(CNCc2nc3ccccc3s2)cc1Cl
9.26 | 4.58 | 4.64 | – | -4.81 | 58.6% | – | CCOC(=O)c1ccc2nc(NC(=O)Nc3ccc(O)c(Cl)c3)sc2c1
10.4 | 3.47 | 3.44 | – | -4.78 | 79.4% | – | COc1ccc2nc(NC(=O)Nc3ccc(O)c([N+](=O)[O-])c3)sc2c1
– | – | – | – | – | – | 900 nM | CS(=O)(=O)c1ccc2nc(NC(=O)Nc3ccc(O)c(Cl)c3)sc2c1
– | – | – | – | – | – | 1300 nM | COc1ccc2nc(NC(=O)Nc3ccc(O)c(Br)c3)sc2c1
7.6 | 2.84 | 2.73 | – | -3.39 | 73.8% | – | Oc1ccc(CNCc2cc3ccccc3[nH]2)cc1Cl
